For test [1], the target named is Serine/threonine-protein kinase 36 (Homo sapiens) (UniProt Q9NRP7). Briefly: Inhibition of human STK36 (1 to 271 residues) expressed in bacterial expression system assessed as enzyme activity at 1 uM by KINOMEScan assay relative to control. On the set-up: scale not given: the % may be the effect or the level left. In a few lines:
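In vitro ATP-site competition binding assay across a panel of 456 kinases, with compound tested at 1 and 10 μM.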

The target of test [2] is Eukaryotic translation initiation factor 2A (Homo sapiens) (UniProt Q9BY44). Briefly: Binding affinity to EIF2A in human NCI-H23 cells at 1 uM by mass spectrometry based pull down assay. Format: cell-based.
Test [3] deals with Adenylyltransferase and sulfurtransferase MOCS3 (Homo sapiens) (UniProt O95396). Briefly: Binding affinity to MOCS3 in human NCI-H23 cells at 1 uM by mass spectrometry based pull down assay. The class given is cell-based.
In test [4] the target is 182 kDa tankyrase-1-binding protein (Homo sapiens) (UniProt Q9C0C2). Briefly: Binding affinity to TNKS1BP1 in human NCI-H358 cells at 1 uM by mass spectrometry based pull down assay. Format: cell-based.
Test [5] addresses LIM domain kinase 1 (Homo sapiens) (UniProt P53667). Briefly: Binding affinity to LIMK1 in human NCI-H23 cells at 1 uM by mass spectrometry based pull down assay. Format: cell-based.
In test [6] the target is Heterogeneous nuclear ribonucleoprotein H2 (Homo sapiens) (UniProt P55795). Briefly: Binding affinity to HNRNPH2 in human NCI-H23 cells at 1 uM by mass spectrometry based pull down assay. Format: cell-based.
Chain of Heterogeneous nuclear ribonucleoprotein H2 (Homo sapiens) (P55795 whole entry): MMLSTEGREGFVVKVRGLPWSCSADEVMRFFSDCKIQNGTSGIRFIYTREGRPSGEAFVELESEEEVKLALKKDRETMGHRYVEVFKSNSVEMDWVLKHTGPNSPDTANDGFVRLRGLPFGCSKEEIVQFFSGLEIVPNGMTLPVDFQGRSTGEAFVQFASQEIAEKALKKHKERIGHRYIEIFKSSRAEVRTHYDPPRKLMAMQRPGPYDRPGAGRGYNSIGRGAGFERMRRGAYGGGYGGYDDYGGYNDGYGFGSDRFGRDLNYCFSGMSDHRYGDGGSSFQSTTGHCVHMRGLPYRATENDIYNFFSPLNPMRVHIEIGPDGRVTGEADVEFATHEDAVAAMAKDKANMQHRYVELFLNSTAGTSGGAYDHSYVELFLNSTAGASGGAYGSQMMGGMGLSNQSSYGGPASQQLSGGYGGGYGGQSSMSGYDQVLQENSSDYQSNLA
In test [7] the target is Jupiter microtubule associated homolog 2 (Homo sapiens) (UniProt Q9H910). Briefly: Binding affinity to HN1L in human NCI-H358 cells at 1 uM by mass spectrometry based pull down assay. The class given is cell-based.
Chain of Jupiter microtubule associated homolog 2 (Homo sapiens) (Q9H910 whole entry): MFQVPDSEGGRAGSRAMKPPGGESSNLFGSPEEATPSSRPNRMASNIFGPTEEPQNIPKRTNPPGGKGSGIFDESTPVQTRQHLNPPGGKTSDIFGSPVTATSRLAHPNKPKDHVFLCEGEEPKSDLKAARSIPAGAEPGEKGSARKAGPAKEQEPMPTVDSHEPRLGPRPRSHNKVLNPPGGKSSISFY
Test [8] deals with Multifunctional protein CAD (Homo sapiens) (UniProt P27708). Briefly: Binding affinity to CAD in human NCI-H358 cells at 1 uM by mass spectrometry based pull down assay. Format: cell-based.
The target in test [9] is Delta-1-pyrroline-5-carboxylate synthase (Homo sapiens) (UniProt P54886). Briefly: Binding affinity to ALDH18A1 in human NCI-H23 cells at 1 uM by mass spectrometry based pull down assay. Format: cell-based. The essentials:
(§1)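 NCI-H23 or NCI-H358 cells were grown and lysed. Lysates were incubated overnight at 4 °C with 1 μM biotinylated covalent probe or DMSO, then pulled down on streptavidin beads. Proteins were run on polyacrylamide gels and stained with Coomassie. Bands were excised, digested and identified by mass spectrometry.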

Test [10] has as its target Heterogeneous nuclear ribonucleoprotein Q (Homo sapiens) (UniProt O60506). Briefly: Binding affinity to SYNCRIP in human NCI-H358 cells at 1 uM by mass spectrometry based pull down assay. The class given is cell-based.
For test [11], the target named is Glutamate--cysteine ligase regulatory subunit (Homo sapiens) (UniProt P48507). Briefly: Binding affinity to GCLM in human NCI-H358 cells at 1 uM by mass spectrometry based pull down assay. Format: cell-based.
The target in test [12] is T1, 80S Ribosome (Homo sapiens) (UniProt P08865+P42677+P62753+P15880+P23396+P61247+P62701+P22090+P46782+P62081+P62241+P46781+P46783+P62280+P25398+P62277+P62263+P62841+P62244+P62249+P08708+P62269+P39019+P60866+P63220+P62266+P62847+P62851+P62854+P62979+P62857+P62273+P62861+P39023+P36578+P46777+Q02878+P18124+P62424+P62917+P32969+P27635+P62906+P62913+P30050+P26373+P40429+P50914+P61313+P18621+Q07020+Q02543+P84098+P46778+P35268+P62829+P62750+P83731+P61254+P61353+P46776+P46779+P47914+P62888+P62899+P62910+P49207+P42766+P18077+Q9Y3U8+P83881+P61927+P61513+P63173+P62891+P62945+P05388+P05386). Briefly: Binding affinity to RPL9 in human NCI-H358 cells at 1 uM by mass spectrometry based pull down assay. The class given is cell-based.

The target in test [13] is Peroxiredoxin-4 (Homo sapiens) (UniProt Q13162). Briefly: Binding affinity to PRDX4 in human NCI-H358 cells at 1 uM by mass spectrometry based pull down assay. Format: cell-based.
Chain of Peroxiredoxin-4 (Homo sapiens) (Q13162 whole entry): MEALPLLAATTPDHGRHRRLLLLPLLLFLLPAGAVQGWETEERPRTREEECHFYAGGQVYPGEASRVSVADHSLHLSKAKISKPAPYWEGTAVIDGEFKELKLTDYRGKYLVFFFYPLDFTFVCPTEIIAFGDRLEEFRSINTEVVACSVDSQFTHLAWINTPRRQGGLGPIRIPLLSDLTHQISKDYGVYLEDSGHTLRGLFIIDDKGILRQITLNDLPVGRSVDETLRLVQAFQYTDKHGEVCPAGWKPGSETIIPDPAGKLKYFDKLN
In test [14] the target is Protein NipSnap homolog 1 (Homo sapiens) (UniProt Q9BPW8). Briefly: Binding affinity to NIPSNAP1 in human NCI-H358 cells at 1 uM by mass spectrometry based pull down assay. Format: cell-based.
Chain of Protein NipSnap homolog 1 (Homo sapiens) (Q9BPW8 whole entry): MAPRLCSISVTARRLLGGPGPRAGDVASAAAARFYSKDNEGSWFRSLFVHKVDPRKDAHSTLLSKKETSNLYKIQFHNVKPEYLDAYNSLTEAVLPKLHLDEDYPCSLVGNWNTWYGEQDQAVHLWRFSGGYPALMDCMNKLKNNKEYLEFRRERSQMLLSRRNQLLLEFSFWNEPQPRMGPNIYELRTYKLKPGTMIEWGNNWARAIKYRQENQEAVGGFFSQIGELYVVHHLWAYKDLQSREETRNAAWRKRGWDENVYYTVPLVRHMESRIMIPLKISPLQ
Test [15] has as its target N-acetyl-D-glucosamine kinase (Homo sapiens) (UniProt Q9UJ70). Briefly: Binding affinity to NAGK in human NCI-H23 cells at 1 uM by mass spectrometry based pull down assay. Format: cell-based.
The target in test [16] is Long-chain-fatty-acid--CoA ligase 1 (Homo sapiens) (UniProt P33121). Briefly: Binding affinity to ACSL1 in human NCI-H358 cells at 1 uM by mass spectrometry based pull down assay. The class given is cell-based. The essentials: as §1
Another test deals with Plastin-2 (Homo sapiens) (UniProt P13796). Briefly: Binding affinity to LCP1 in human NCI-H358 cells at 1 uM by mass spectrometry based pull down assay. The class given is cell-based.
Test [17] concerns the target ADP-ribosylation factor 5 (Homo sapiens) (UniProt P84085). Briefly: Binding affinity to ARF5 in human NCI-H358 cells at 1 uM by mass spectrometry based pull down assay. Format: cell-based.
The target in test [18] is Small ribosomal subunit protein eS6 (Homo sapiens) (UniProt P62753). Briefly: Binding affinity to RPS6 in human NCI-H23 cells at 1 uM by mass spectrometry based pull down assay. Format: cell-based.
Test [19] addresses Small proline-rich protein 3 (Homo sapiens) (UniProt Q9UBC9). Briefly: Binding affinity to SPRR3 in human NCI-H358 cells at 1 uM by mass spectrometry based pull down assay. The class given is cell-based.
Test [20] deals with Ribonucleoside-diphosphate reductase large subunit (Homo sapiens) (UniProt P23921). Briefly: Binding affinity to RRM1 in human NCI-H358 cells at 1 uM by mass spectrometry based pull down assay. Format: cell-based.
Chain of Ribonucleoside-diphosphate reductase large subunit (Homo sapiens) (P23921 whole entry): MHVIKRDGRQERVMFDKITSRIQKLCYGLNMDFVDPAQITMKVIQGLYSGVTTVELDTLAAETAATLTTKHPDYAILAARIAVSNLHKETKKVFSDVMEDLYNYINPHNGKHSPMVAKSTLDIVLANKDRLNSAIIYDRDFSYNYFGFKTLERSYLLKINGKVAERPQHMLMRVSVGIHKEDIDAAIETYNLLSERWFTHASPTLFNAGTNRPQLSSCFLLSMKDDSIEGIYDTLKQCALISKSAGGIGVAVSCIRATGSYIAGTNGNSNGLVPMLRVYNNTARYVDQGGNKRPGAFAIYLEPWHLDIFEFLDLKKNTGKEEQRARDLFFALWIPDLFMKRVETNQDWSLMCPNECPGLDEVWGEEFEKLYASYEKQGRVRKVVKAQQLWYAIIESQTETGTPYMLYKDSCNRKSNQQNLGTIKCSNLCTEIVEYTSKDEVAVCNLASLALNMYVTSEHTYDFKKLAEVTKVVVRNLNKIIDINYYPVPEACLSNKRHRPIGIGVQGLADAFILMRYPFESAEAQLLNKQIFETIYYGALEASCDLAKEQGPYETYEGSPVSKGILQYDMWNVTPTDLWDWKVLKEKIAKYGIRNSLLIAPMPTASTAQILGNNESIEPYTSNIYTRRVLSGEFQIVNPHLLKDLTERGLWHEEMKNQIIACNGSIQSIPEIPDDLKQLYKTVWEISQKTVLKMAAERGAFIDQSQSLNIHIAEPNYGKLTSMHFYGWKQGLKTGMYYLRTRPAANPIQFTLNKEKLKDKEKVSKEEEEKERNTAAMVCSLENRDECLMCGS
The target in test [21] is Dual specificity mitogen-activated protein kinase kinase 1 (Homo sapiens) (UniProt Q02750). Briefly: Binding affinity to MAP2K1 in human NCI-H358 cells at 1 uM by mass spectrometry based pull down assay. The class given is cell-based.
Test [22] deals with Inosine-5'-monophosphate dehydrogenase 2 (Homo sapiens) (UniProt P12268). Briefly: Binding affinity to IMPDH2 in human NCI-H23 cells at 1 uM by mass spectrometry based pull down assay. The class given is cell-based.
Chain of Inosine-5'-monophosphate dehydrogenase 2 (Homo sapiens) (P12268 2-514 limits assumed): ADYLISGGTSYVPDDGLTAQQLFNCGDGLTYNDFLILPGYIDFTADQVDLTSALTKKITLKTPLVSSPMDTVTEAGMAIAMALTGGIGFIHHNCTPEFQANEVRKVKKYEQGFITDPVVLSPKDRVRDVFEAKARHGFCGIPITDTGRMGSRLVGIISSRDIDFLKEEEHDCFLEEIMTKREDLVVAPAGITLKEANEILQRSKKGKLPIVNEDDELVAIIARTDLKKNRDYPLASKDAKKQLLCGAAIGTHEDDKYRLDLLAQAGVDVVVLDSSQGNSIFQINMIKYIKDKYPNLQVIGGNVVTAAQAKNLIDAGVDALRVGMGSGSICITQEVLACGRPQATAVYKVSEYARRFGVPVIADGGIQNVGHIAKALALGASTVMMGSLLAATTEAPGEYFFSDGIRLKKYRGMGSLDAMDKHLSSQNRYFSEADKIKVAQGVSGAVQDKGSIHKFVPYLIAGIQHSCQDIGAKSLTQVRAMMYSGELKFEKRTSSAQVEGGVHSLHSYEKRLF
Test [23] addresses Tubulin alpha-4A chain (Homo sapiens) (UniProt P68366). Briefly: Binding affinity to TUBA4A in human NCI-H23 cells at 1 uM by mass spectrometry based pull down assay. The class given is cell-based.
For test [24], the target named is Poly(rC)-binding protein 1 (Homo sapiens) (UniProt Q15365). Briefly: Binding affinity to PCBP1 in human NCI-H23 cells at 1 uM by mass spectrometry based pull down assay. Format: cell-based.
Test [25] addresses T1, 80S Ribosome (Homo sapiens). Briefly: Binding affinity to RPS25 in human NCI-H23 cells at 1 uM by mass spectrometry based pull down assay. Format: cell-based.
In test [26] the target is ATP-dependent RNA helicase DDX3X (Homo sapiens) (UniProt O00571). Briefly: Binding affinity to DDX3X in human NCI-H358 cells at 1 uM by mass spectrometry based pull down assay. The class given is cell-based.
Chain of ATP-dependent RNA helicase DDX3X (Homo sapiens) (O00571 2-662 limits assumed): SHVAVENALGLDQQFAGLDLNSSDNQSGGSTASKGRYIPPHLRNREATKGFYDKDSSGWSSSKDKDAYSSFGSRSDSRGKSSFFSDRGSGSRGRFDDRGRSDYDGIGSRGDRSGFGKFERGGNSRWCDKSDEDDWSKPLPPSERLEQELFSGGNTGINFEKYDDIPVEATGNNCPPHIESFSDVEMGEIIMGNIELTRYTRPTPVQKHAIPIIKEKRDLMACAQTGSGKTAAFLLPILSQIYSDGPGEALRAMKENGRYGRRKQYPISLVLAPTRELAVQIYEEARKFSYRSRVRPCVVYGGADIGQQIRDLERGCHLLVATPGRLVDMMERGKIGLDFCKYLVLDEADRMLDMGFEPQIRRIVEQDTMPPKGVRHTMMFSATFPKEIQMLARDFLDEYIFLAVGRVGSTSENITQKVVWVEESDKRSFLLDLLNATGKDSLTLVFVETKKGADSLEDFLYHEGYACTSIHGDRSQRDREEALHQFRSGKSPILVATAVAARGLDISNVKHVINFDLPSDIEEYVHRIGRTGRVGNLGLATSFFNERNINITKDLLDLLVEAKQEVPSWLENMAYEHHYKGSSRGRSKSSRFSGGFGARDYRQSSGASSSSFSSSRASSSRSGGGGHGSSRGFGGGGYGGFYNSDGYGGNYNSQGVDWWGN

The source made the active and inactive calls. The rule behind the calls is not given here.

Chain of N-acetyl-D-glucosamine kinase (Homo sapiens) (Q9UJ70 whole entry): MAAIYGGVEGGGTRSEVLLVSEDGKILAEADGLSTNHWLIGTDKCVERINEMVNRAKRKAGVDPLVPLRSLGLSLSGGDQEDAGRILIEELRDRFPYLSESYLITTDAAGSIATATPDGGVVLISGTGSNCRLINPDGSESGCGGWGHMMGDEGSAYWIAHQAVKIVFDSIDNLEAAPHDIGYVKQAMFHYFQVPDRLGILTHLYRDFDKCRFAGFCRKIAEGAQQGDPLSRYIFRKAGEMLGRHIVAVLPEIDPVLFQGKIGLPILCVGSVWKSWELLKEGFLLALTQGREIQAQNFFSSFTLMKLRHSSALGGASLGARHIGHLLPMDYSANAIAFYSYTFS
Chain of Tubulin alpha-4A chain (Homo sapiens) (P68366 whole entry, looked up): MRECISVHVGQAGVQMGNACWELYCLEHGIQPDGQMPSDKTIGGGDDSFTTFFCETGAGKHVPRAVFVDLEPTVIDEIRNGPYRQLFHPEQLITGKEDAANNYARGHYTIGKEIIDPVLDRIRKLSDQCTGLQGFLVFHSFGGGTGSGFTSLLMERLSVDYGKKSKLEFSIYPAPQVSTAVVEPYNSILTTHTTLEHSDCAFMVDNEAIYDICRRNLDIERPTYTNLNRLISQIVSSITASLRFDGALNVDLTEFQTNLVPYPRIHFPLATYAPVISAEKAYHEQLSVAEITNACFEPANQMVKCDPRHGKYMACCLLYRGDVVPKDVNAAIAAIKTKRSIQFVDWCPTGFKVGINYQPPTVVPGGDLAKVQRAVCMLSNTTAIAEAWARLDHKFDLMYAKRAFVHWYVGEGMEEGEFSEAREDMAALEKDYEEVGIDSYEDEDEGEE
Chain of ADP-ribosylation factor 5 (Homo sapiens) (P84085 whole entry): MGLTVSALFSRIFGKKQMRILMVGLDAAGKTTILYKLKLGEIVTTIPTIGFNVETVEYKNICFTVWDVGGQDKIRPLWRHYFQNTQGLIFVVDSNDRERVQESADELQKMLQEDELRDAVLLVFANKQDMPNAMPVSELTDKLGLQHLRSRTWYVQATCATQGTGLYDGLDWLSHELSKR
Chain of Heterogeneous nuclear ribonucleoprotein Q (Homo sapiens) (O60506 whole entry): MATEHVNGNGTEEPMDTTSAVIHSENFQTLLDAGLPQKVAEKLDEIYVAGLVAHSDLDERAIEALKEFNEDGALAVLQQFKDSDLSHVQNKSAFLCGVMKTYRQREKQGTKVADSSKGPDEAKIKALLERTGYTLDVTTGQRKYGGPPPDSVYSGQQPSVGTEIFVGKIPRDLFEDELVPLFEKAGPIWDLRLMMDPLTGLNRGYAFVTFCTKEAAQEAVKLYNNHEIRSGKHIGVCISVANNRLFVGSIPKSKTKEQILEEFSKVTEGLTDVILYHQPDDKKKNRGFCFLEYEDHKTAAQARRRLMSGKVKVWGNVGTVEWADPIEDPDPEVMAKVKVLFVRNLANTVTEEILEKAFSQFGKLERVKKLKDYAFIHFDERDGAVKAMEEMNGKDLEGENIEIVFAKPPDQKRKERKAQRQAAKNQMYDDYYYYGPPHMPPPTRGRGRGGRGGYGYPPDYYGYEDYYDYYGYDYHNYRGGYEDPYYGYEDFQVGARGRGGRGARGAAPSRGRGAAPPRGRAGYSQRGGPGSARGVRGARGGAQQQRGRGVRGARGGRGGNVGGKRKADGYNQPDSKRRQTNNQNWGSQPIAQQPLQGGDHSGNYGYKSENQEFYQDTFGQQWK
Chain of Small proline-rich protein 3 (Homo sapiens) (Q9UBC9 whole entry): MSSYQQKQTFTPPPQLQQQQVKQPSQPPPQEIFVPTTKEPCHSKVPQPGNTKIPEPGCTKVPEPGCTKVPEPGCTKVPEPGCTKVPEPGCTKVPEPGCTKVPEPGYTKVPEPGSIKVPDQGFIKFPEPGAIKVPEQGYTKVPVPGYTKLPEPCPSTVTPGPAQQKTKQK

In the case of `COc1cc(O)c2c(c1)/C=C/C[C@H](O)[C@H](O)C(=O)/C=C\C[C@H](C)OC2=O`, the Activity in test [1] is 7.1%.

As for `C=CC(=O)Nc1ccccc1Nc1nc(Nc2ccc(N3CCN(CCOCCOCCOCCNC(=O)CCCC[C@@H]4SC[C@@H]5NC(=O)N[C@@H]54)CC3)cc2)ncc1Cl`, the result in test [2], in test [3], in [4], in test [5], in test [6] and in test [7] was Active. For the same compound, the outcome in test [8], in test [9], in test [10], in test [11], in [12] and in test [13] was Active. Also, the outcome (in test [14]; in [15]; in test [16]; on Plastin-2 (Homo sapiens); in test [17]; in test [18]) was Active. In addition, the outcome in test [19], in [20], in [21], in [22], in test [23] and in [24] was Active. The outcome in test [25] and in [26] was Active.

The values are drawn from ChEMBL document CHEMBL4118021, “Studies of TAK1-centered polypharmacology with novel covalent TAK1 inhibitors” (Bioorg Med Chem, 2017).
